For experiment [1], the species on record is Sus scrofa. Put plainly: Inhibition of ADP-induced platelet aggregation at 100 ug/mL. Format: functional. In a few lines: (§1)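 Platelet-rich plasma from pig blood anticoagulated with sodium citrate (final 0.3 g/100 mL in blood), spun 500g for 20 min at 20 °C; about 2.0–8.0×10^8 platelets/mL, counted in duplicate. ADP-induced aggregation followed turbidimetrically at 600 nm with stirring (Born method). Criterion: 50% inhibition at ≤100 mcg/mL test compound, compared with adenosine as standard.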

The species named for experiment [2] is Oryctolagus cuniculus. Put plainly: Ratio of I50 of compound and I50 of theophylline for inhibition of cAMP phosphodiesterase isolated from rabbit kidney.
For experiment [3], the species on record is Oryctolagus cuniculus. The experiment can be described thus: Ratio of I50 of compound and I50 of theophylline for inhibition of cAMP phosphodiesterase isolated from rabbit lung. Summed up: (§2)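 Partially purified cAMP PDEs from beef heart, rabbit lung and rabbit kidney. Assay mixture in 0.5 mL: 25 μmol Tris-HCl pH 7.5, 5 μmol MgCl2, 10–75 μg enzyme protein, 350 pmol [3H]cAMP, and at least seven inhibitor concentrations (0.5 μM–5 mM). 5'-AMP formed measured at at least three time points (3–12 min) to confirm linear rates. I50 read graphically from % inhibition vs log concentration; α = I50 compound / I50 theophylline, with theophylline run in each experiment.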

The species named for experiment [4] is Sus scrofa. Put plainly: Inhibition of ADP-induced platelet aggregation at 50 ug/mL. Type of experiment: functional. In a few lines: as §1
A further experiment is filed under the species Bos taurus. The experiment can be described thus: Relative inhibition of bovine heart cAMP phosphodiesterase compared to theophylline. Summed up: as §2
The species entered for experiment [5] is Oryctolagus cuniculus. Put plainly: Relative inhibition of rabbit lung cAMP Phosphodiesterase compared to theophylline (Insoluble).
The species named for experiment [6] is Sus scrofa. The experiment can be described thus: Inhibition of ADP-induced platelet aggregation at 25 ug/mL. Format: functional. Summed up: as §1
Experiment [7] deals with cAMP phosphodiesterase (Bos taurus). Put plainly: Relative inhibition of beef heart cAMP phosphodiesterase compared to theophylline. As to conditions: target entry is the homologue from another species.
For experiment [8], the species on record is Oryctolagus cuniculus. The experiment can be described thus: Relative inhibition of rabbit lung cAMP Phosphodiesterase compared to theophylline. In a few lines:
as §2

The nature of experiment [9]: Inhibition of ADP-induced platelet aggregation at 100 ug/mL.

SMILES strings stand for the structures.

What is called inhibition is the change of the read-out against control, counted positive when it falls. Read a low inhibition as a response near the control.

`CCOC(=O)c1cnc2c(Br)cnn2c1NCCO` displayed an inhibition at 100 µg/mL in the experiment listed under Sus scrofa [1] of 72%. Also, the Ratio came out at 3.1 in the experiment listed under Oryctolagus cuniculus [2] and 1.3 in the experiment listed under Oryctolagus cuniculus [3].
Regarding `CCOc1cnc2c(CC)cnn2c1NCC(=O)O`, the Ratio was 0.4 in the experiment listed under Oryctolagus cuniculus [2] and 0.7 in the experiment filed under Oryctolagus cuniculus [3].
`CCOC(=O)c1cnc2ccnn2c1NCC(=O)O` came in with an inhibition at 100 µg/mL in the experiment filed under Sus scrofa [1] of 76%. Also, the Ratio stood at 1.2 in the experiment filed under Oryctolagus cuniculus [2] and 1.7 in the experiment listed under Oryctolagus cuniculus [3]. In the experiment listed under Sus scrofa [4], this molecule showed an inhibition at 50 µg/mL of 67%.
Take `CCOC(=O)c1cnc2c(CC)cnn2c1SCC`: the Ratio in the experiment listed under Oryctolagus cuniculus [2] was determined as 5.5; in the experiment filed under Oryctolagus cuniculus [3], 13.
Take `CCOC(=O)c1cnc2c(Br)cnn2c1N(CC)CC`: the figures for the Ratio in the experiment filed under Oryctolagus cuniculus [2], in the experiment listed under Oryctolagus cuniculus [3] and in the experiment listed under Bos taurus were 6, 6 and 3.5, respectively.
`CCOC(=O)c1cnc2ccnn2c1NN(C)C`: the Ratio in the experiment listed under Oryctolagus cuniculus [2] came to 1.1; in the experiment filed under Oryctolagus cuniculus [3], 2.
Consider `CCCOc1c(C(=O)OCC)cnc2c(CC)cnn12`, for which the Ratio in the experiment listed under Oryctolagus cuniculus [2] and in the experiment listed under Oryctolagus cuniculus [3] was 2.4 in each case.
Take `CCCNc1cc(C)nc2c(CC)cnn12`: in the experiment listed under Oryctolagus cuniculus [3], the Ratio stood at 9.4.
Turning to `Cc1cc(NN)n2nccc2n1`, the Ratio in the experiment filed under Oryctolagus cuniculus [3] came to 1.5.
As for `CCOC(=O)c1cnc2c(Br)cnn2c1NCC(=O)O`, the Ratio in the experiment listed under Oryctolagus cuniculus [2] turned out to be 1.5; in the experiment listed under Oryctolagus cuniculus [3], 2.4; in the experiment listed under Bos taurus, 2.6.
As for `CCSc1cc(C)nc2c(CC)cnn12`, the Ratio in the experiment filed under Oryctolagus cuniculus [3] is 8.9.
`CCOC(=O)c1cnc2c(Br)cnn2c1N` had an inhibition at 100 µg/mL in the experiment filed under Sus scrofa [1] of 68%. For the same molecule, in the experiment filed under Oryctolagus cuniculus [5], the Ratio result was “Insoluble”. Moreover, the inhibition at 25 µg/mL in the experiment listed under Sus scrofa [6] worked out at 67%.
Take `CCOC(=O)c1cnc2ccnn2c1SCC`: the Ratio in the experiment filed under Oryctolagus cuniculus [2] was 0.8; in the experiment filed under Oryctolagus cuniculus [3], 4.3.
As to `CCCCNc1cc(C)nc2c(Br)cnn12`, the Ratio in the experiment listed under Oryctolagus cuniculus [3] was 1.5.
In the experiment listed under Sus scrofa [1], `CCNc1c(C(=O)OCC)cnc2c(Br)cnn12` yielded an inhibition at 100 µg/mL of 77%. Moreover, the results for the Ratio in the experiment listed under Oryctolagus cuniculus [2] and in the experiment filed under Oryctolagus cuniculus [3] were 8 and 4, respectively.
In the case of `CCCOc1c(OCC)cnc2c(CC)cnn12`, the Ratio is 1.3 in the experiment listed under Oryctolagus cuniculus [2] and 1.6 in the experiment listed under Oryctolagus cuniculus [3].
On to `CCOc1cc(C)nc2ccnn12`, for which, in the experiment filed under Oryctolagus cuniculus [3], the Ratio was determined as 1.4.
Take `CCCOc1c(C(=O)OCC)cnc2c(Br)cnn12`: the values for the Ratio in the experiment filed under Oryctolagus cuniculus [2] and in the experiment listed under Oryctolagus cuniculus [3] were 1.8 and 2.7, respectively.
In turn, `CCOC(=O)c1cnc2c(Br)cnn2c1O` gave an inhibition at 100 µg/mL in the experiment filed under Sus scrofa [1] of 88%. Moreover, the Ratio in the experiment listed under Oryctolagus cuniculus [2] worked out at 1; in the experiment listed under Oryctolagus cuniculus [3], 0.5. In the experiment listed under Sus scrofa [4], this molecule showed an inhibition at 50 µg/mL of 34%.
Regarding `CCOC(=O)c1cnc2c(CC)cnn2c1NN(C)C`, the values for the Ratio in the experiment filed under Oryctolagus cuniculus [2] and in the experiment filed under Oryctolagus cuniculus [3] were 1.4 and 3.7, respectively.
As for `CCOC(=O)c1cnc2ccnn2c1N`, in the experiment filed under Sus scrofa [1], testing at 100 µg/mL gave an inhibition of 94%. In addition, the Ratio in the experiment listed under Oryctolagus cuniculus [2] amounted to 1; in the experiment listed under Oryctolagus cuniculus [3] it was 0.9. The same molecule gave an inhibition at 50 µg/mL in the experiment filed under Sus scrofa [4] of 50%.
Take `CCOc1cnc2c(CC)cnn2c1NCCC(=O)O`: the Ratio in the experiment filed under Oryctolagus cuniculus [2] was 0.6; in the experiment listed under Oryctolagus cuniculus [3], 1.
Consider `CCCNc1c(C(=O)OCC)cnc2ccnn12`, for which the Ratio in the experiment filed under Oryctolagus cuniculus [2] came to 13; in the experiment filed under Oryctolagus cuniculus [3], 5.9.
For `CCCNc1c(OCC)cnc2c(CC)cnn12`, the figures for the Ratio in the experiment filed under Oryctolagus cuniculus [2] and in the experiment listed under Oryctolagus cuniculus [3] were 3.4 and 3.7, respectively.
As for `Cc1cc(N2CCCCC2)n2nccc2n1`, the Ratio came out at 1.5 in experiment [7] and 2.4 in the experiment filed under Oryctolagus cuniculus [8].
For the molecule `CCOC(=O)c1cnc2c([N+](=O)[O-])cnn2c1N`, in the experiment listed under Oryctolagus cuniculus [5], the Ratio entry was “Insoluble”.
As to `CCOC(=O)c1cnc2ccnn2c1S`, the figures for the Ratio in the experiment filed under Oryctolagus cuniculus [2], in the experiment listed under Oryctolagus cuniculus [3] and in the experiment filed under Bos taurus were 1, 2 and 1.2, respectively.
For `CCCOc1cc(C)nc2c(CC)cnn12`, in the experiment listed under Oryctolagus cuniculus [3], the Ratio came to 5.4.
In turn, `CCOC(=O)c1cnc2c(C(=O)OCC)cnn2c1N` showed an inhibition at 100 µg/mL in the experiment listed under Sus scrofa [1] of 96%. The Ratio was determined as 2 in the experiment listed under Oryctolagus cuniculus [2], 1.5 in the experiment filed under Oryctolagus cuniculus [3] and 0.7 in the experiment filed under Bos taurus. The molecule also yielded an inhibition at 50 µg/mL in the experiment filed under Sus scrofa [4] of 47%.
On to `CCOC(=O)c1cnc2ccnn2c1Cl`, for which the Ratio in the experiment filed under Oryctolagus cuniculus [2] and in the experiment listed under Oryctolagus cuniculus [3] was 0.6 in each case.
`CCOC(=O)c1cnc2ccnn2c1N(CC)CC`: the Ratio amounted to 2 in the experiment listed under Oryctolagus cuniculus [2], 1.8 in the experiment filed under Oryctolagus cuniculus [3] and 2.3 in the experiment listed under Bos taurus.
`CCNc1c(C(=O)OCC)cnc2ccnn12` returned an inhibition at 100 µg/mL in the experiment filed under Sus scrofa [1] of 86%. In addition, the Ratio in the experiment listed under Oryctolagus cuniculus [2] stood at 5.2; in the experiment listed under Oryctolagus cuniculus [3], 4.3. In the experiment filed under Sus scrofa [4], this molecule displayed an inhibition at 50 µg/mL of 42%.
In the case of `CCOC(=O)c1cnc2ccnn2c1NCCO`, in the experiment filed under Sus scrofa [1], at 100 µg/mL the inhibition was 92%. In addition, the Ratio in the experiment listed under Oryctolagus cuniculus [2] is 0.3; in the experiment listed under Oryctolagus cuniculus [3], 1.5. Testing at 50 µg/mL in the experiment listed under Sus scrofa [4] gave an inhibition of 47%.
In turn, `CCCNc1c(C(=O)OCC)cnc2c(Br)cnn12` yielded an inhibition at 100 µg/mL in the experiment listed under Sus scrofa [1] of 50%. The Ratio in the experiment filed under Oryctolagus cuniculus [2] was 7.2; in the experiment listed under Oryctolagus cuniculus [3], 6.
Take `CCCNc1c(C(=O)OCC)cnc2c(CC)cnn12`: the Ratio in the experiment listed under Oryctolagus cuniculus [2] amounted to 3.2; in the experiment filed under Oryctolagus cuniculus [3], 3.6.
For the molecule `CCCOc1c(C(=O)OCC)cnc2ccnn12`, the Ratio in the experiment listed under Oryctolagus cuniculus [2] and in the experiment listed under Oryctolagus cuniculus [3] was 0.6 throughout.
Consider `Cc1cc(NCCO)n2nccc2n1`, for which the Ratio in the experiment listed under Oryctolagus cuniculus [3] was 0.5.
On to `COC(CNc1cc(C)nc2c(Br)cnn12)OC`, for which, in the experiment listed under Oryctolagus cuniculus [3], the Ratio was 6.8.
In the case of `CCOC(=O)c1cnc2c(C(=O)OCC)cnn2c1O`, at 100 µg/mL the inhibition in the experiment listed under Sus scrofa [1] was 68%. Moreover, the Ratio in the experiment filed under Oryctolagus cuniculus [2] was 0.4; in the experiment listed under Oryctolagus cuniculus [3], 0.6. Moreover, 50 µg/mL produced 23% inhibition in the experiment listed under Sus scrofa [4].
`Nc1ncnc2c1ncn2[C@@H]1O[C@H](CO)[C@@H](O)[C@H]1O` [ADENOSINE] showed an inhibition at 100 µg/mL in [9] of 64%.

These data come from ChEMBL document CHEMBL1122019, “Synthesis and enzymic activity of 6-carbethoxy- and 6-ethoxy-3,7-disubstituted-pyrazolo[1,5-a]pyrimidines and related derivatives as adenosine cyclic 3' ,5'-phosphate phosphodiesterase inhibitors” (1982).
